Measurements from ChEMBL document CHEMBL3297654, “Synthesis, antimicrobial and cytotoxic activities, and structure-activity relationships of gypsogenin derivatives against human cancer cells” (Eur J Med Chem, 2014).
The source made the active and inactive calls. No cut-off for these calls is given here.

What was measured:
[1] = test system: HL-60; assay: Antiproliferative activity against human HL60 cells after 24 and 72 hrs by MTT assay; type: functional, cell-based
Procedure, shortened: (§1)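 ATCC human cell lines are kept in RPMI, DMEM or McCoy's 5A with 10–15% heat-inactivated FCS at 37 °C and 5% CO2. They are seeded at 1×10^4–1×10^5 cells/mL in 48-well plates and exposed to 0.5, 10, 20 or 40 µM. Viability is read by MTT (590 nm) at 24 and 72 h. Growth is expressed relative to untreated cells and IC50 is fitted, in triplicate.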

[2] = test system: SAOS-2; assay: Induction of apoptosis in human Saos2 cells at 20 uM after 48 hrs by Hoechst 33258/propidium iodide staining based phase contrast microscopic analysis; type: functional
Procedure, shortened: (§2)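 Cells in 48-well plates treated with 0.5, 10, 20 or 40 µM for 24 and 48 h. Values are read at 48 h, 20 µM for test agents and 0.5 µM for controls. Staining is Hoechst 33258/propidium iodide double staining with fluorescence microscopy. Blue nuclei are viable or early-to-mid apoptotic, and pink nuclei are late apoptotic or necrotic. Apoptosis and necrosis are scored from chromatin condensation as % of cells. Cells are grown at 37 °C in 5% CO2 in RPMI, DMEM or McCoy's 5A with 10–15% heat-inactivated FCS.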

[3] = Antiproliferative activity against human Saos2 cells after 24 and 72 hrs by MTT assay; type: functional, cell-based; conditions: SAOS-2; procedure, shortened: as §1
[4] = test system: MCF7; assay: Induction of apoptosis in human MCF7 cells at 20 uM after 48 hrs by Hoechst 33258/propidium iodide staining based phase contrast microscopic analysis; type: functional; procedure, shortened: as §2
[5] = test system: Enterococcus faecalis; assay: Antimicrobial activity against Enterococcus faecalis ATCC 29212 assessed as zone of inhibition at 30 uL for 24 hrs at 37 degC by disk diffusion test; type: functional, organism-based
Procedure, shortened: (§3)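 Compound (30 µL of a fresh 1000 µg/mL DMSO stock) goes into a 6 mm well cut in Mueller Hinton agar inoculated with 0.1 mL broth culture adjusted to 0.5 McFarland (about 1×10^8 cells/mL). Plates are incubated 24 h at 37 °C, then zone of inhibition diameter is measured in mm.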

[6] = test system: Pseudomonas aeruginosa; assay: Antimicrobial activity against Pseudomonas aeruginosa ATCC 35032 assessed as zone of inhibition at 30 uL for 24 hrs at 37 degC by disk diffusion test; type: functional, organism-based; procedure, shortened: as §3
[7] = test system: Bacillus thuringiensis; assay: Antimicrobial activity against Bacillus thuringiensis assessed as zone of inhibition at 30 uL for 24 hrs at 30 degC by disk diffusion test; type: functional
Procedure, shortened: (§4)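 Agar well diffusion on Mueller Hinton agar seeded with 0.1 mL broth culture (18–24 h), adjusted to 0.5 McFarland (about 1×10^8 bacteria or 1×10^6 yeast cells/mL). A 6 mm well is filled with 30 µL of compound from a fresh 1000 µg/mL DMSO stock. Plates are held at 30 °C for 24 h and inhibition zone diameter is read in mm.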

[8] = test system: Klebsiella pneumoniae; assay: Antimicrobial activity against Klebsiella pneumoniae ATCC 13882 assessed as zone of inhibition at 30 uL for 24 hrs at 37 degC by disk diffusion test; type: functional, organism-based; procedure, shortened: as §3
[9] = test system: Bacillus cereus; assay: Antimicrobial activity against Bacillus cereus ATCC 11778 assessed as zone of inhibition at 30 uL for 24 hrs at 30 degC by disk diffusion test; type: functional; procedure, shortened: as §4
[10] = test system: Staphylococcus epidermidis; assay: Antimicrobial activity against Staphylococcus epidermidis ATCC 12228 assessed as zone of inhibition at 30 uL for 24 hrs at 37 degC by disk diffusion test; type: functional, organism-based; procedure, shortened: as §3
[11] = test system: Saccharomyces cerevisiae; assay: Antimicrobial activity against Saccharomyces cerevisiae ATCC 9763 assessed as zone of inhibition at 30 uL for 24 hrs at 30 degC by disk diffusion test; type: functional, organism-based; procedure, shortened: as §4
[12] = test system: Caco-2; assay: Antiproliferative activity against human Caco2 cells after 24 and 72 hrs by MTT assay; type: functional, cell-based; procedure, shortened: as §1
[13] = test system: HT-29; assay: Induction of necrosis in human HT-29 cells at 20 uM after 48 hrs by Hoechst 33258/propidium iodide staining based phase contrast microscopic analysis; type: functional; procedure, shortened: as §2
[14] = test system: HeLa; assay: Induction of necrosis in human HeLa cells at 20 uM after 48 hrs by Hoechst 33258/propidium iodide staining based phase contrast microscopic analysis; type: functional; procedure, shortened: as §2
[15] = test system: Candida albicans; assay: Antimicrobial activity against Candida albicans ATCC 10231 assessed as zone of inhibition at 30 uL for 24 hrs at 30 degC by disk diffusion test; type: functional, organism-based; procedure, shortened: as §4
[16] = test system: MCF7; assay: Antiproliferative activity against human MCF7 cells after 24 and 72 hrs by MTT assay; type: functional, cell-based; procedure, shortened: as §1
[17] = test system: HL-60; assay: Induction of apoptosis in human HL60 cells at 20 uM after 48 hrs by Hoechst 33258/propidium iodide staining based phase contrast microscopic analysis; type: functional; procedure, shortened: as §2
[18] = test system: Bacillus cereus; assay: Antimicrobial activity against Bacillus cereus ATCC 11778 for 24 hrs by microdillution method; type: functional
Procedure, shortened: (§5)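 Broth microdilution. Compound is dissolved in DMSO (2 mg/mL) and diluted in Mueller Hinton broth as two-fold serial dilutions from 256 to 0.125 µg/mL. Bacteria are pre-grown in nutrient broth at 30 °C, and the final inoculum is about 10^6 cfu/mL. Tests are incubated 37 °C for 24 h. MIC is the lowest concentration giving complete inhibition. Streptomycin is the positive control.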

[19] = test system: Caco-2; assay: Induction of apoptosis in human Caco2 cells at 20 uM after 48 hrs by Hoechst 33258/propidium iodide staining based phase contrast microscopic analysis; type: functional; procedure, shortened: as §2
[20] = test system: Caco-2; assay: Induction of necrosis in human Caco2 cells at 20 uM after 48 hrs by Hoechst 33258/propidium iodide staining based phase contrast microscopic analysis; type: functional; procedure, shortened: as §2
[21] = test system: HeLa; assay: Induction of apoptosis in human HeLa cells at 20 uM after 48 hrs by Hoechst 33258/propidium iodide staining based phase contrast microscopic analysis; type: functional; procedure, shortened: as §2
[22] = test system: Micrococcus luteus; assay: Antimicrobial activity against Micrococcus luteus ATCC 9341 assessed as zone of inhibition at 30 uL for 24 hrs at 30 degC by disk diffusion test; type: functional, organism-based; procedure, shortened: as §4
[23] = test system: HT-29; assay: Induction of apoptosis in human HT-29 cells at 20 uM after 48 hrs by Hoechst 33258/propidium iodide staining based phase contrast microscopic analysis; type: functional; procedure, shortened: as §2
[24] = test system: Escherichia coli; assay: Antimicrobial activity against Escherichia coli ATCC 25922 assessed as zone of inhibition at 30 uL for 24 hrs at 37 degC by disk diffusion test; type: functional, organism-based; procedure, shortened: as §3
[25] = test system: SAOS-2; assay: Induction of necrosis in human Saos2 cells at 20 uM after 48 hrs by Hoechst 33258/propidium iodide staining based […] microscopic analysis; type: functional; procedure, shortened: as §2
[26] = test system: Staphylococcus aureus; assay: Antimicrobial activity against Staphylococcus aureus ATCC 25923 assessed as zone of inhibition at 30 uL for 24 hrs at 37 degC by disk diffusion test; type: functional, organism-based; procedure, shortened: as §3
[27] = test system: Nakaseomyces glabratus; assay: Antimicrobial activity against Candida glabrata assessed as zone of inhibition at 30 uL for 24 hrs at 30 degC by disk diffusion test; type: functional, organism-based; procedure, shortened: as §4
[28] = test system: HL-60; assay: Induction of necrosis in human HL60 cells at 20 uM after 48 hrs by Hoechst 33258/propidium iodide staining based phase contrast microscopic analysis; type: functional; procedure, shortened: as §2
[29] = test system: Salmonella typhimurium; assay: Antimicrobial activity against Salmonella typhimurium ATCC 14028 assessed as zone of inhibition at 30 uL for 24 hrs at 37 degC by disk diffusion test; type: functional, organism-based; conditions: Salmonella enterica subsp. enterica serovar Typhimurium; procedure, shortened: as §3
[30] = test system: MCF7; assay: Induction of necrosis in human MCF7 cells at 20 uM after 48 hrs by Hoechst 33258/propidium iodide staining based phase contrast microscopic analysis; type: functional; procedure, shortened: as §2
[31] = test system: Cyberlindnera jadinii; assay: Antimicrobial activity against Candida utilis ATCC 9950 assessed as zone of inhibition at 30 uL for 24 hrs at 30 degC by disk diffusion test; type: functional, organism-based; procedure, shortened: as §4
[32] = test system: HeLa; assay: Antiproliferative activity against human HeLa cells after 24 and 72 hrs by MTT assay; type: functional, cell-based; procedure, shortened: as §1
[33] = test system: HT-29; assay: Antiproliferative activity against human HT-29 cells after 24 and 72 hrs by MTT assay; type: functional, cell-based; procedure, shortened: as §1
[34] = test system: Bacillus thuringiensis; assay: Antimicrobial activity against Bacillus thuringiensis for 24 hrs by microdillution method; type: functional; procedure, shortened: as §5
[35] = test system: Bacillus subtilis; assay: Antimicrobial activity against Bacillus subtilis ATCC 6633 assessed as zone of inhibition at 30 uL for 24 hrs at 30 degC by disk diffusion test; type: functional; procedure, shortened: as §4
[36] = test system: Bacillus subtilis; assay: Antimicrobial activity against Bacillus subtilis ATCC 6633 for 24 hrs by microdillution method; type: functional; procedure, shortened: as §5
[37] = test system: Candida tropicalis; assay: Antimicrobial activity against Candida tropicalis assessed as zone of inhibition at 30 uL for 24 hrs at 30 degC by disk diffusion test; type: functional, organism-based; procedure, shortened: as §4
[38] = test system: Proteus vulgaris; assay: Antimicrobial activity against Proteus vulgaris ATCC 33420 assessed as zone of inhibition at 30 uL for 24 hrs at 37 degC by disk diffusion test; type: functional, organism-based; procedure, shortened: as §3

| SMILES | IC50 [1] | Activity [2] | IC50 [3] | Activity [4] | diameter of the inhibition zone (DIZ) [5] | diameter of the inhibition zone (DIZ) [6] | diameter of the inhibition zone (DIZ) [7] | diameter of the inhibition zone (DIZ) [8] | diameter of the inhibition zone (DIZ) [9] | diameter of the inhibition zone (DIZ) [10] | diameter of the inhibition zone (DIZ) [11] | IC50 [12] | Activity [13] | Activity [14] | diameter of the inhibition zone (DIZ) [15] | IC50 [16] | Activity [17] | MIC [18] | Activity [19] | Activity [20] | other results |
| --- | --- | --- | --- | --- | --- | --- | --- | --- | --- | --- | --- | --- | --- | --- | --- | --- | --- | --- | --- | --- | --- |
| CC(=O)O[C@H]1CC[C@]2(C)[C@H]3CC=C4[C@@H]5CC(C)(C)CC[C@]5(C(=O)OCc5ccccc5)CC[C@@]4(C)[C@]3(C)CC[C@H]2[C@]1(C)C=O | 6.74 µM | 0% | 10.7 µM | 5% | inactive | inactive | inactive | inactive | inactive | inactive | inactive | 51.1 µM | 29% | 68% | inactive | 65.2 µM | 3% | inactive | 1% | 37% | Activity [21]: 2%; diameter of the inhibition zone (DIZ) [22]: inactive; Activity [23]: 0.7%; diameter of the inhibition zone (DIZ) [24]: inactive; Activity [25]: 45%; diameter of the inhibition zone (DIZ) [26]: inactive; diameter of the inhibition zone (DIZ) [27]: inactive; Activity [28]: 51%; diameter of the inhibition zone (DIZ) [29]: inactive; Activity [30]: 36%; diameter of the inhibition zone (DIZ) [31]: inactive; IC50 [32]: 287 µM; IC50 [33]: 10.3 µM; MIC [34]: inactive; diameter of the inhibition zone (DIZ) [35]: inactive; MIC [36]: inactive; diameter of the inhibition zone (DIZ) [37]: inactive; diameter of the inhibition zone (DIZ) [38]: inactive |
| CC(=O)O[C@H]1CC[C@]2(C)[C@H]3CC=C4[C@@H]5CC(C)(C)CC[C@]5(C(=O)OCc5ccccc5)CC[C@@]4(C)[C@]3(C)CC[C@H]2[C@]1(C)/C=N/O | 8.68 µM | 24% | 11.7 µM | 10% | inactive | inactive | inactive | inactive | inactive | inactive | inactive | 20.3 µM | 14% | 50% | inactive | 9.9 µM | 5% | inactive | 19% | 33% | Activity [21]: 15%; diameter of the inhibition zone (DIZ) [22]: inactive; Activity [23]: 24%; diameter of the inhibition zone (DIZ) [24]: inactive; Activity [25]: 44%; diameter of the inhibition zone (DIZ) [26]: inactive; diameter of the inhibition zone (DIZ) [27]: inactive; Activity [28]: 50%; diameter of the inhibition zone (DIZ) [29]: inactive; Activity [30]: 48%; diameter of the inhibition zone (DIZ) [31]: inactive; IC50 [32]: 40.3 µM; IC50 [33]: 21.4 µM; MIC [34]: inactive; diameter of the inhibition zone (DIZ) [35]: inactive; MIC [36]: inactive; diameter of the inhibition zone (DIZ) [37]: inactive; diameter of the inhibition zone (DIZ) [38]: inactive |
